The target of the assay is T1, Vitamin K epoxide reductase complex subunit 1 (Bos taurus, UniProt Q6B4J2).
T1 sequence (Q6B4J2 whole entry): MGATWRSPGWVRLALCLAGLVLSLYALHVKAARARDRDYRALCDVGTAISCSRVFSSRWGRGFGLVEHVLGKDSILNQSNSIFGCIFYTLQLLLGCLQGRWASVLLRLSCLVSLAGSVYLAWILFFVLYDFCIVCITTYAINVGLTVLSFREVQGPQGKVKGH
In words: Apparent kinetic constant for Vitamin K epoxide reductase. In short, it runs like this:
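Beef liver microsomes (0.8 mg) as vitamin K1 epoxide reductase source, 0.02% Emulgen 911. Vitamin K1 epoxide varied (10, 12.5, 16.5, 25, 40 μM) with 5 mM DTT, analogue at 0, 20, 40, 60 μM. Double-reciprocal plots built; Ki taken from replots of Km,app against analogue concentration. Also run at 40 μM epoxide with DTT varied 0.33–2.0 mM.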
In the case of `C/C(=C\CC12OC1(CF)C(=O)c1ccccc1C2=O)CCCC(C)CCCC(C)CCCC(C)C` (stereo not drawn), the Ki was 17 µM.

Turning to `C/C(=C\CC12OC1(CO)C(=O)c1ccccc1C2=O)CCCC(C)CCCC(C)CCCC(C)C` (stereo not drawn), the Ki was 8 µM.

Consider `C/C(=C\C(O)C12OC1(C)C(=O)c1ccccc1C2=O)CCCC(C)CCCC(C)CCCC(C)C` (stereo not drawn), for which the Ki is 43 µM. Under `C/C(=C\CC12OC1(C(F)F)C(=O)c1ccccc1C2=O)CCCC(C)CCCC(C)CCCC(C)C` (stereo not drawn) stands 63 µM; under `CC(C)CCCC(C)CCCC(C)CCCC(C)CC(O)C12OC1(C)C(=O)c1ccccc1C2=O` (stereo not drawn), 63 µM. For `C/C(=C\CC12OC1(CCl)C(=O)c1ccccc1C2=O)CCCC(C)CCCC(C)CCCC(C)C` (stereo not drawn) the value was 74 µM; for `CC(C)CCCC(C)CCCC(C)CCCC(C)CC(F)C12OC1(C)C(=O)c1ccccc1C2=O` (stereo not drawn), 100 µM; for `C/C(=C\CC12OC1(C=O)C(=O)c1ccccc1C2=O)CCCC(C)CCCC(C)CCCC(C)C` (stereo not drawn), 26 µM.

(Values after ChEMBL document CHEMBL1124804, “Substituted vitamin K epoxide analogues. New competitive inhibitors and substrates of vitamin K1 epoxide reductase” (J Med Chem, 1990).)
